Measurements reported in ChEMBL document CHEMBL5107954, “Potency and metabolic stability: a molecular hybrid case in the design of novel PF74-like small molecules targeting HIV-1 capsid protein” (RSC Med Chem, 2021).

How the values were obtained:
[1] = test system: Human immunodeficiency virus 1; test: Binding affinity to HIV-1 capsid protein 121 expressed in Escherichia coli BL21 (DE3) cells assessed as change in melting temperature at 20 uM measured every 10 sec by RT-PCR based thermal shift assay
Procedure, shortened: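 Crosslinked hexameric CA A14C/E45C/W184A/M185A (CA121), purified protein at 7.5 μM in 50 mM sodium phosphate pH 8.0 with 1× Sypro Orange; compound 20 μM or DMSO control, 1% DMSO final. Heated 25 to 95 °C at 0.2 °C per 10 s in a real-time PCR instrument; fluorescence Ex 475–500, Em 520–590 nm. ΔTm is the hexamer melting point with compound minus DMSO control.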

[2] = (§1) Antiviral activity against wild type HIV1 NL4-3 infected in human TZM cells expressing GFP assessed as inhibition of viral LTR-activated GFP expression preincubated with compound for 24 hrs followed by viral infection and measured after 48 hrs; format: functional, cell-based; conditions: Human immunodeficiency virus 1, NL4-3, TZM
Procedure, shortened: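 TZM-GFP cells at 1 × 10^4 cells/well were treated with increasing compound concentrations, then infected 24 h later with HIV-1 NL4-3 at MOI 0.1. After 48 h, GFP-positive cells were counted by imaging and compared with DMSO controls. EC50 came from a log(inhibitor) vs. normalized response, variable-slope fit. Run in duplicate, ≥2 independent experiments, mean ± SD.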

[3] = Cytotoxicity against human TZM cells expressing GFP assessed as inhibition of cell growth incubated for 72 hrs by XTT assay; format: toxicity, cell-based
Procedure, shortened: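 TZM-GFP cells at 1 × 10^4 cells/well were exposed continuously to increasing compound concentrations for 72 h. Viable cells were read by XTT. CC50 came from a log(inhibitor) vs. normalized response, variable-slope curve fit. Run in duplicate, ≥2 independent experiments, mean ± SD.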

[4] = Metabolic stability in human liver microsomes assessed as half-life at 1 uM measured upto 15 mins in the presence of NADPH as co-factor by LC-MS/MS analysis; format: ADME, Microsome
[5] = Metabolic stability in mouse liver microsomes assessed as half-life at 1 uM measured upto 15 mins in the presence of NADPH as co-factor by LC-MS/MS analysis; format: ADME, Microsome
[6] = Metabolic stability in human liver microsomes assessed as half-life measured upto 60 mins in the presence of NADPH as co-factor by LC-MS/MS analysis; format: ADME, Microsome
[7] = as §1, with “Potency index, ratio of test compound EC50 to PF74 EC50 for antiviral” for “Antiviral”; format: functional, Human immunodeficiency virus 1; conditions: time 72 hrs

| Compound | ΔTm [1] | EC50 [2] | CC50 at 72 h [3] | half-life at 1 µM [4] | half-life at 1 µM [5] | half-life [6] | Ratio EC50 [7] |
| --- | --- | --- | --- | --- | --- | --- | --- |
| CN(C(=O)[C@H](Cc1ccccc1)NC(=O)CN1CCN(C(=O)c2ccc(Br)cc2)CC1=O)c1ccc(Cl)cc1 | 0.8 °C | 10.2 µM | > 50 µM |  |  |  |  |
| CN(C(=O)[C@H](Cc1ccccc1)NC(=O)CN1CCNCC1=O)c1ccc(Cl)cc1 | 0.1 °C | > 20 µM | > 50 µM |  |  |  |  |
| CN(C(=O)[C@H](Cc1ccccc1)NC(=O)CN1CCN(C(=O)c2ccccc2Cl)CC1=O)c1ccc(Cl)cc1 | 1.5 °C | 6.4 µM | > 50 µM | 6.2 min | 1.1 min |  |  |
| CN(C(=O)[C@H](Cc1ccccc1)NC(=O)CN1CCN(C(=O)c2cccc(Cl)c2)CC1=O)c1ccc(Cl)cc1 | 1 °C | 10.2 µM | > 50 µM |  |  |  |  |
| CN(C(=O)[C@H](Cc1ccccc1)NC(=O)CNC(=O)c1ccccc1)c1ccc(Cl)cc1 |  | 0.88 µM |  |  |  | 36 min | 1.4 |
| CN(C(=O)[C@H](Cc1ccccc1)NC(=O)COn1nnc2cccnc21)c1ccc(Cl)cc1 | 1 °C | 5.2 µM | > 50 µM | 0.8 min | 0.5 min |  |  |
| CN(C(=O)[C@H](Cc1ccccc1)NC(=O)CN1CCN(C(=O)c2ccccc2)CC1=O)c1ccc(Cl)cc1 | 0.7 °C | > 20 µM | > 50 µM |  |  |  |  |
| CN(C(=O)[C@H](Cc1ccccc1)NC(=O)CN1CCN(C(=O)c2ccccc2N)CC1=O)c1ccc(Cl)cc1 | 0.7 °C | 4.5 µM | > 50 µM | 4.4 min | 1.3 min |  |  |
| CN(C(=O)[C@H](Cc1ccccc1)NC(=O)CN1CCN(C(=O)c2ccc(O)cc2)CC1=O)c1ccc(Cl)cc1 | 0.7 °C | > 20 µM | > 50 µM |  |  |  |  |
| CN(C(=O)[C@H](Cc1ccccc1)NC(=O)CN1CCN(C(=O)c2ccccn2)CC1=O)c1ccc(Cl)cc1 | 0.8 °C | 12.7 µM | > 50 µM |  |  |  |  |
| CN(C(=O)[C@H](Cc1ccccc1)NC(=O)Cn1ccc(C(F)(F)F)c(Oc2cc(Cl)cc(C(=O)O)c2)c1=O)c1ccc(Cl)cc1 | 1.9 °C | > 20 µM | > 50 µM |  |  |  |  |
| CN(C(=O)[C@H](Cc1ccccc1)NC(=O)CN1CCN(C(=O)c2ccc(F)cc2)CC1=O)c1ccc(Cl)cc1 | 1.3 °C | 11.5 µM | > 50 µM |  |  |  |  |
| CN(C(=O)[C@H](Cc1ccccc1)NC(=O)CN1CCN(C(=O)c2cccc(Br)c2)CC1=O)c1ccc(Cl)cc1 | 1.1 °C | 9 µM | > 50 µM | 4.8 min | 1.4 min |  |  |
| CN(C(=O)[C@H](Cc1ccccc1)NC(=O)CN1CCN(C(=O)c2ccc(Cl)cc2)CC1=O)c1ccc(Cl)cc1 | 1.3 °C | 9.2 µM | > 50 µM | 7.5 min | 1.3 min |  |  |
| CN(C(=O)[C@H](Cc1ccccc1)NC(=O)CN1CCN(C(=O)c2ccccc2[N+](=O)[O-])CC1=O)c1ccc(Cl)cc1 | 2.6 °C | 2.7 µM | > 50 µM | 3.8 min | 0.9 min |  |  |
| CN(C(=O)[C@H](Cc1ccccc1)NC(=O)CN1CCN(C(=O)c2ccc(N)cc2)CC1=O)c1ccc(Cl)cc1 | 0.5 °C | > 20 µM | > 50 µM |  |  |  |  |
| CN(C(=O)[C@H](Cc1ccccc1)NC(=O)CN1CCN(C(=O)c2cn[nH]c2)CC1=O)c1ccc(Cl)cc1 | 1.3 °C | > 20 µM | > 50 µM |  |  |  |  |
| CN(C(=O)[C@H](Cc1ccccc1)NC(=O)CN1CCN(C(=O)c2ccccc2Br)CC1)c1ccc(Cl)cc1 | 0.7 °C | 20 µM | > 50 µM |  |  |  |  |
| CN(C(=O)[C@H](Cc1ccccc1)NC(=O)CN1CCN(C(=O)c2ccccc2C(F)(F)F)CC1=O)c1ccc(Cl)cc1 | 1.4 °C | 7.2 µM | > 50 µM |  |  |  |  |
| CN(C(=O)[C@H](Cc1ccccc1)NC(=O)CN1CCN(C(=O)c2cccc(N)c2)CC1=O)c1ccc(Cl)cc1 | 0.3 °C | > 20 µM | > 50 µM |  |  |  |  |

| Compound | ΔTm [1] | EC50 [2] | CC50 at 72 h [3] | half-life at 1 µM [4] | half-life at 1 µM [5] | half-life [6] | Ratio EC50 [7] |
| --- | --- | --- | --- | --- | --- | --- | --- |
| CN(C(=O)[C@H](Cc1ccccc1)NC(=O)CN1CCN(C(=O)c2cccc(F)c2)CC1=O)c1ccc(Cl)cc1 | 1.7 °C | 13.3 µM | > 50 µM |  |  |  |  |
| Cc1[nH]c2ccccc2c1CC(=O)N[C@@H](Cc1ccccc1)C(=O)N(C)c1ccccc1 | 6.9 °C |  | > 50 µM |  |  |  |  |
| CN(C(=O)[C@H](Cc1ccccc1)NC(=O)CN1CCN(C(=O)c2cccc(C#N)c2)CC1=O)c1ccc(Cl)cc1 | 1.5 °C | 12.9 µM | > 50 µM |  |  |  |  |
| CN(C(=O)[C@H](Cc1ccccc1)NC(=O)CN1CCN(C(=O)c2cccc([N+](=O)[O-])c2)CC1=O)c1ccc(Cl)cc1 | 1.5 °C | 9.3 µM | > 50 µM | 2.6 min | 0.8 min |  |  |
| CN(C(=O)[C@H](Cc1ccccc1)NC(=O)CN1CCN(C(=O)c2cccc(Cl)n2)CC1=O)c1ccc(Cl)cc1 | 1.1 °C | 7.7 µM | > 50 µM | 3.6 min | 1 min |  |  |
| CN(C(=O)[C@H](Cc1ccccc1)NC(=O)CN1CCN(C(=O)c2ccc(C#N)cc2)CC1=O)c1ccc(Cl)cc1 | 1.7 °C | 11 µM | > 50 µM |  |  |  |  |
| CN(C(=O)[C@H](Cc1ccccc1)NC(=O)CN1CCN(C(=O)c2cccc(S(=O)(=O)F)c2)CC1=O)c1ccc(Cl)cc1 | 1.1 °C | > 20 µM | > 50 µM |  |  |  |  |
| CN(C(=O)[C@H](Cc1ccccc1)NC(=O)CN1CCN(C(=O)c2ccc([N+](=O)[O-])cc2)CC1=O)c1ccc(Cl)cc1 | 1.5 °C | > 20 µM | > 50 µM |  |  |  |  |
| CN(C(=O)[C@H](Cc1ccccc1)NC(=O)CN1CCN(C(=O)c2cccc(C(F)(F)F)c2)CC1=O)c1ccc(Cl)cc1 | 0.3 °C | > 20 µM | > 50 µM |  |  |  |  |
| CN(C(=O)[C@H](Cc1ccccc1)NC(=O)CN1CCN(C(=O)c2ccc(S(=O)(=O)F)cc2)CC1=O)c1ccc(Cl)cc1 | 0.8 °C | > 20 µM | > 50 µM |  |  |  |  |
| CN(C(=O)[C@H](Cc1ccccc1)NC(=O)CN1CCN(C(=O)c2ccccc2O)CC1=O)c1ccc(Cl)cc1 | 0.8 °C | > 20 µM | > 50 µM |  |  |  |  |
| CN(C(=O)[C@H](Cc1ccccc1)NC(=O)CN1CCN(C(=O)c2ccc(C(F)(F)F)cc2)CC1=O)c1ccc(Cl)cc1 | 0.5 °C | > 20 µM | > 50 µM |  |  |  |  |
| CN(C(=O)[C@H](Cc1ccccc1)NC(=O)CN1CCN(C(=O)c2ccncc2)CC1=O)c1ccc(Cl)cc1 | 0.7 °C | 15.6 µM | > 50 µM |  |  |  |  |
| CN(C(=O)[C@H](Cc1ccccc1)NC(=O)CN1CCN(C(=O)c2cccc(O)c2)CC1=O)c1ccc(Cl)cc1 | 0.8 °C | > 20 µM | > 50 µM |  |  |  |  |
| CN(C(=O)[C@H](Cc1ccccc1)NC(=O)CN1CCN(C(=O)c2c[nH]c3ccccc23)CC1=O)c1ccc(Cl)cc1 | 0.3 °C | > 20 µM | > 50 µM |  |  |  |  |
| CN(C(=O)[C@H](Cc1ccccc1)NC(=O)CN1CCN(C(=O)c2ccccc2F)CC1=O)c1ccc(Cl)cc1 | 1.6 °C | 9.5 µM | > 50 µM | 4.1 min | 0.9 min |  |  |
| CN(C(=O)[C@H](Cc1ccccc1)NC(=O)CN1CCN(C(=O)c2cccnc2)CC1=O)c1ccc(Cl)cc1 | 0.7 °C | 12.5 µM | > 50 µM |  |  |  |  |
| CN(C(=O)[C@H](Cc1ccccc1)NC(=O)CN1CCN(C(=O)c2ccccc2C#N)CC1=O)c1ccc(Cl)cc1 | 2.1 °C | 7.5 µM | > 50 µM |  |  |  |  |
| CN(C(=O)[C@H](Cc1ccccc1)NC(=O)CN1CCN(C(=O)c2ccccc2Br)CC1=O)c1ccc(Cl)cc1 | 1.1 °C | 3.8 µM | > 50 µM | 7.9 min | 1.8 min |  |  |
